Test results: ChEMBL document CHEMBL1122285, “New myocardial imaging agents: stabilization of radioiodine as a terminal vinyl iodide moiety on tellurium fatty acids” (J Med Chem, 1983)

Experiments:
[1] = test system: Rattus norvegicus; assay: Tested for distribution of radioactivity iodine 125 in heart of rat after 30 min of intravenous administration (value in parentheses indicates range); assay type: ADME, organism-based; conditions: in vivo, 0.5 h
Summary of the method: (§1)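 Fischer 344 rats, four per time point, under ether anaesthesia. Each received ~8.6 μCi of 125I-labelled fatty acid (sp act ~20 mCi/mmol) by lateral tail vein in 0.5 mL 6% bovine serum albumin with 10% final ethanol, filtered before injection. Percent injected dose/g was calculated against injectate standards and reported as mean (range). Thyroid weight was taken as body weight × 7.5 mg/100 g.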

[2] = test system: Rattus norvegicus; assay: Tested for distribution of radioactivity iodine 125 in heart of rat after 4 hours of intravenous administration; assay type: ADME, organism-based; conditions: in vivo; summary of the method: as §1
[3] = test system: Rattus norvegicus; assay: Tested for distribution of radioactivity iodine 125 in heart of rat after 60 min of intravenous administration; assay type: ADME, organism-based; conditions: in vivo, 1 h; summary of the method: as §1
[4] = test system: Rattus norvegicus; assay: Tested for distribution of radioactivity of iodine 125 in blood of rat after 2 hour of intravenous administration; assay type: ADME, organism-based; conditions: in vivo; summary of the method: as §1
[5] = test system: Rattus norvegicus; assay: Tested for distribution of radioactivity of iodine 125 in blood of rat after 30 min of intravenous administration; assay type: ADME, organism-based; conditions: in vivo, 0.5 h; summary of the method: as §1
[6] = test system: Rattus norvegicus; assay: Tested for distribution of radioactivity of iodine 125 in blood of rat after 4 hours of intravenous administration; assay type: ADME, organism-based; conditions: in vivo; summary of the method: as §1
[7] = test system: Rattus norvegicus; assay: Tested for distribution of radioactivity of iodine 125 in blood of rat after 5 min of intravenous administration; assay type: ADME, organism-based; conditions: in vivo; summary of the method: as §1
[8] = test system: Rattus norvegicus; assay: Tested for distribution of radioactivity of iodine 125 in blood of rat after 60 min of intravenous administration; assay type: ADME, organism-based; conditions: in vivo, 1 h; summary of the method: as §1
[9] = test system: Rattus norvegicus; assay: Tested for distribution of radioactivity of iodine 125 in heart of rat after 5 min of intravenous administration; assay type: ADME, organism-based; conditions: in vivo; summary of the method: as §1
[10] = test system: Rattus norvegicus; assay: Tested for distribution of radioactivity of iodine 125 in kidney of rat after 2 hours of intravenous administration; assay type: ADME, organism-based; conditions: in vivo; summary of the method: as §1
[11] = test system: Rattus norvegicus; assay: Tested for distribution of radioactivity of iodine 125 in kidney of rat after 30 min of intravenous administration; assay type: ADME, organism-based; conditions: in vivo, 0.5 h; summary of the method: as §1
[12] = test system: Rattus norvegicus; assay: Tested for distribution of radioactivity of iodine 125 in kidney of rat after 4 hours of intravenous administration; assay type: ADME, organism-based; conditions: in vivo; summary of the method: as §1
[13] = test system: Rattus norvegicus; assay: Tested for distribution of radioactivity of iodine 125 in kidney of rat after 5 min of intravenous administration; assay type: ADME, organism-based; conditions: in vivo; summary of the method: as §1
[14] = test system: Rattus norvegicus; assay: Tested for distribution of radioactivity of iodine 125 in liver of rat after 2 hr of intravenous administration; assay type: ADME, organism-based; conditions: in vivo; summary of the method: as §1
[15] = test system: Rattus norvegicus; assay: Tested for distribution of radioactivity of iodine 125 in liver of rat after 30 min of intravenous administration; assay type: ADME, organism-based; conditions: in vivo, 0.5 h; summary of the method: as §1
[16] = test system: Rattus norvegicus; assay: Tested for distribution of radioactivity of iodine 125 in liver of rat after 5 min of intravenous administration; assay type: ADME, organism-based; conditions: in vivo; summary of the method: as §1
[17] = test system: Rattus norvegicus; assay: Tested for distribution of radioactivity of iodine 125 in liver of rat after 60 min of intravenous administration; assay type: ADME, organism-based; conditions: in vivo, 1 h; summary of the method: as §1
[18] = test system: Rattus norvegicus; assay: Tested for distribution of radioactivity of iodine 125 in thyroid of rat after 30 min of intravenous administration; assay type: ADME, organism-based, Thyroid gland; conditions: in vivo, 0.5 h; summary of the method: as §1
[19] = test system: Rattus norvegicus; assay: Tested for distribution of radioactivity of iodine 125 in thyroid of rat after 4 hr of intravenous administration; assay type: ADME, organism-based, Thyroid gland; conditions: in vivo; summary of the method: as §1
[20] = test system: Rattus norvegicus; assay: Tested for distribution of radioactivity of iodine 125 in thyroid of rat after 5 min of intravenous administration; assay type: ADME, organism-based, Thyroid gland; conditions: in vivo; summary of the method: as §1
[21] = test system: Rattus norvegicus; assay: Tested for distribution of radioactivity of iodine 125 in thyroid of rat after 60 min of intravenous administration; assay type: ADME, organism-based, Thyroid gland; conditions: in vivo, 1 h; summary of the method: as §1
[22] = test system: Rattus norvegicus; assay: Tested for distribution of radioactivity of iodine 125 in lungs of rat after 2 hours of intravenous administration; assay type: ADME, organism-based, Lung; conditions: in vivo; summary of the method: as §1
[23] = test system: Rattus norvegicus; assay: Tested for distribution of radioactivity of iodine 125 in lungs of rat after 30 min of intravenous administration; assay type: ADME, organism-based, Lung; conditions: in vivo, 0.5 h; summary of the method: as §1
[24] = test system: Rattus norvegicus; assay: Tested for distribution of radioactivity of iodine 125 in lungs of rat after 5 min of intravenous administration; assay type: ADME, organism-based, Lung; conditions: in vivo; summary of the method: as §1
[25] = test system: Rattus norvegicus; assay: Tested for distribution of radioactivity of iodine 125 in lungs of rat after 60 min of intravenous administration; assay type: ADME, organism-based, Lung; conditions: in vivo, 1 h; summary of the method: as §1
[26] = test system: Rattus norvegicus; assay: Tested for distribution of radioactivity of iodine 125 in thyroid of rat after 2 hr of intravenous administration; assay type: ADME, organism-based, Thyroid gland; conditions: in vivo; summary of the method: as §1
[27] = test system: Rattus norvegicus; assay: Tested for distribution of radioactivity of iodine 125 in liver of rat after 4 hr of intravenous administration; assay type: ADME, organism-based; conditions: in vivo; summary of the method: as §1
[28] = test system: Rattus norvegicus; assay: Tested for distribution of radioactivity in heart of rat after 2 hours of intravenous administration; assay type: ADME, organism-based; conditions: in vivo; summary of the method: as §1
[29] = Tested for distribution of radioactivity of iodine 125 in kidney of rat after 60 min of intravenous administration; assay type: ADME; conditions: in vivo, 1 h; summary of the method: as §1

## O=C(O)CCCCC[Te]CCCCCCCCC/C=C/I
[1]
  Injected dose/g: 2.78%
[2]
  Injected dose/g: 2.37%
[3]
  Injected dose/g: 2.96%
[4]
  Injected dose/g: 0.23%
[5]
  Injected dose/g: 0.22%
[6]
  Injected dose/g: 0.27%
[7]
  Injected dose/g: 0.26%
[8]
  Injected dose/g: 0.22%
[9]
  Injected dose/g: 3.47%
[10]
  Injected dose/g: 0.88%
[11]
  Injected dose/g: 0.89%
[12]
  Injected dose/g: 0.77%
[13]
  Injected dose/g: 1.05%
[14]
  Injected dose/g: 4.78%
[15]
  Injected dose/g: 5.63%
[16]
  Injected dose/g: 6.18%
[17]
  Injected dose/g: 5.33%
[18]
  Injected dose/g: 13.5%
[19]
  Injected dose/g: 69.8%
[20]
  Injected dose/g: 8.54%
[21]
  Injected dose/g: 22.2%
[22]
  Injected dose/g: 1%
[23]
  Injected dose/g: 0.96%
[24]
  Injected dose/g: 1.29%
[25]
  Injected dose/g: 1%
[26]
  Injected dose/g: 43.8%
[27]
  Injected dose/g: 4.4%
[28]
  Injected dose/g: 2.86%
[29]
  Injected dose/g: 0.95%
